Laboratory results taken from publication PMC4145632 (ACS Chemical Biology, 2014).

Legend:
[1] = target: E6–E6AP interaction (Human papillomavirus type 16, UniProt P03126); experiment: ELISA-based E6–E6AP association assay; assay type: binding, HPV16; details: E6M-GST / MBP-E6AP association
[2] = tested on: E6M; experiment: Fluorescent E6 thermal stability assay; assay type: binding, HPV16; details: E6M melting curve 20-80 °C, 4 µM E6M, 10 µM compound
How it was run: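 Full-length untagged E6M: bacterially expressed 6xHis-SUMO fusion, SUMO-protease cleaved, SUMO removed on Ni-NTA. E6M mixed in buffer with SYPRO orange and test compound in DMSO, or DMSO control. Controls: protein only, compound only. Heated 20–80 °C in a real-time PCR instrument; fluorescence at 580 nm (dye bound to protein) read against temperature. Run in replicate.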

[3] = tested on: SiHa (HPV16 integrated); experiment: p53 level Western blot in SiHa cells; assay type: cell-based, human; details: 48 h, compound 1–10 μM
How it was run: (§1)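 Cells plated, then dosed next day with increasing concentrations of test compound in DMSO, or DMSO control, for 48 h. HCT116 (colon, wild-type p53) got the same concentrations as SiHa/HeLa. Cells washed twice, lysed in RIPA buffer with protease inhibitors, and protein normalised by BCA. Lysates run on SDS-PAGE, transferred to PVDF and probed with anti-p53 antibody.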

[4] = tested on: HeLa (HPV18 integrated); experiment: p53 level Western blot in HeLa cells; assay type: cell-based, human; details: 48 h, compound 1–10 μM
How it was run: as §1

[5] = tested on: HCT116 cells; experiment: p53 level Western blot in HCT116 cells; assay type: cell-based, human
How it was run: as §1

[6] = tested on: HCT116 cells; experiment: MTS cytotoxicity assay in HCT116 cells; assay type: cell-based, human; details: HCT116, 48 h, all concentrations tested 1.6–25 μM
[7] = Resazurin cell viability, PA-1/E6 cells; assay type: cell-based, human; details: human, PA-1/E6 cells (PA-1 cells stably transfected with E6)
How it was run: (§2)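 Cells plated on day 1; test compound in DMSO, or DMSO, added on day 2. Puromycin as control. Flavonoid compounds and puromycin incubated 24 h. Resazurin then added to 5 μM final for 1 h; resorufin fluorescence read at 590 nm as a surrogate for viability. Cells: HCT116, parental PA-1 (human ovarian teratocarcinoma) or PA-1 stably transfected with HPV16 E6.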

[8] = tested on: PA-1/E6 cells; experiment: Resazurin cell viability, PA-1/E6 cells; assay type: cell-based, human; details: PA-1/E6, 24 h
How it was run: as §2

[9] = tested on: PA-1/E6 cells; experiment: p53 level Western blot in PA-1/E6 cells; assay type: cell-based, human; details: PA-1/E6, Western blot of remaining cells after treatment
How it was run: (§3)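 PA-1 and PA-1/HPV16 E6 cells treated with test compound at the same concentrations used for the resazurin viability test. Remaining cells washed, lysed in RIPA buffer with protease inhibitors and protein normalised by BCA. Lysates resolved by SDS-PAGE, transferred to PVDF and immunoblotted for p53.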

[10] = tested on: PA-1 cells; experiment: p53 level Western blot in PA-1 cells; assay type: cell-based, human; details: PA-1, Western blot of remaining cells after treatment
How it was run: as §3

[11] = tested on: HeLa cells; experiment: Cell proliferation in HeLa cells; assay type: cell-based, human; details: data not shown
[12] = tested on: SiHa cells; experiment: Cell proliferation in SiHa cells; assay type: cell-based, human; details: data not shown
[13] = tested on: PA-1 parental cells; experiment: Resazurin cell viability, PA-1 parental cells; assay type: cell-based, human; details: 24 h
How it was run: as §2

[14] = tested on: HCT116 cells; experiment: Resazurin cell viability, HCT116 cells; assay type: cell-based, human; details: HCT116, 24 h
How it was run: as §2

[15] = tested on: HPV-positive cell lines; details: HPV-positive cell lines ref 33; cited from earlier work
[16] = tested on: HPV-positive cell lines; details: cited from earlier work
[17] = HCT116, same concentrations as viability test (Figure 6B)

Chain of E6–E6AP interaction (P03126 whole entry): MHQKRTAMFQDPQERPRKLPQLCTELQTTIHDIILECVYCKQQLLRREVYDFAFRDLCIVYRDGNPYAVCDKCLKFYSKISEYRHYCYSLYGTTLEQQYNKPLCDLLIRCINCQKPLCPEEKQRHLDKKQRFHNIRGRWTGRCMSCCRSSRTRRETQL
Chain of E6–E6AP interaction (Q05086 363-440, further chain): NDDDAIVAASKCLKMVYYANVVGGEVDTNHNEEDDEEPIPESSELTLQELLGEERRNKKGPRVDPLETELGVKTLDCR

SMILES	ELISA IC50 (stated in words) [1]	p53 levels [5, 17]	viability at 24 h [7] [%]	Cell viability (resazurin) [8]	p53 levels [9]	p53 levels [10]	Inhibition of cell proliferation [11]	Inhibition of cell proliferation [12]	also measured
O=c1c(O)c(-c2ccc(O)c(O)c2)oc2c(O)c(O)cc(O)c12 [Gossypetin]	sub-micromolar	unchanged	> 50	sensitive	concentration dependent increase	unchanged	did not observe an inhibition of cell proliferation	did not observe an inhibition of cell proliferation	Thermal Stability [2]: stabilizes E6M; p53 levels [3]: significant increase in p53 levels; p53 levels [4]: significant increase in p53 levels; Toxicity (MTS) [6]: not toxic
COc1ccc(C[C@H](N)C(=O)N[C@H]2[C@@H](O)[C@H](n3cnc4c(N(C)C)ncnc43)O[C@@H]2CO)cc1 [Puromycin, reference compound]	–	–	–	equally cytotoxic	–	–	–	–	Cell viability (resazurin) [13]: equally cytotoxic; Cell viability (resazurin) [14]: equally cytotoxic
O=c1cc(-c2ccccc2)oc2cc(O)c(O)c(O)c12 [baicalein]	sub-micromolar	unchanged	> 50	sensitive	concentration dependent increase	unchanged	did not observe an inhibition of cell proliferation	did not observe an inhibition of cell proliferation	–
CC[n+]1c(-c2ccccc2)c2cc(N)ccc2c2ccc(N)cc21 [ethidium bromide, Ethidium bromide, reference compound]	–	–	–	–	–	–	–	–	p53 levels ([5]; HCT116 (HPV-negative, wild-type p53), 48 h, Western blot): effectively stabilized p53
O=c1cc(-c2ccc(O)c(O)c2)oc2cc(O)cc(O)c12 [luteolin]	–	–	–	–	–	–	–	–	p53 and p21Cip1/Waf1 protein [15]: increase in p53 and p21^Cip1/Waf1 protein; Viability of HPV-positive cell lines [16]: decreased viability
